The target in this test is Cruzipain (Trypanosoma cruzi, UniProt P25779). Kind of test: Inhibition of Trypanosoma cruzi cruzain preincubated for 5 mins before substrate addition in presence of 0.01% Triton X-100. The method in brief: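 Cruzain IC50s were measured from dose-response curves with Triton X-100 in the assay buffer at either 0.01% or 0.001%. At 0.001% Triton, some runs included pre-incubation with BSA.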

Structures are written as SMILES.

Sequence of Cruzipain (P25779 whole entry): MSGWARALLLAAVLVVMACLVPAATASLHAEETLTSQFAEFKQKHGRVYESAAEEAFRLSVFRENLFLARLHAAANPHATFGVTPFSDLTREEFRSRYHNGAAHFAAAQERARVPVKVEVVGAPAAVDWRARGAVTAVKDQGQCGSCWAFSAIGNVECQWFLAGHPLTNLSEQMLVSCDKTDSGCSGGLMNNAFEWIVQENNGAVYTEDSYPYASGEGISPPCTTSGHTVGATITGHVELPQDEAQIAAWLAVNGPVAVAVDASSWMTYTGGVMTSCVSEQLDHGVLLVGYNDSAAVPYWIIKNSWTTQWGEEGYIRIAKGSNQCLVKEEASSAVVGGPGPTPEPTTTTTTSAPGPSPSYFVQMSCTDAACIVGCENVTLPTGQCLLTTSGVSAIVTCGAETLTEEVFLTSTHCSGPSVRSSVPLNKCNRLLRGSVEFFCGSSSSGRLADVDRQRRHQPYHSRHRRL

As for `Nc1ccccc1-c1nnc(C(=O)Nc2cccc(N3CCCC3)c2)o1` [5-(2-Amino-phenyl)-[1,3,4]oxadiazole-2-carboxylic acid(3-pyrrolidin-1-yl-phenyl)-amide], the half-maximal inhibitory concentration (IC50) (usually the concentration at which inhibition is half-maximal) is greater than 100 µM.
Under `Cc1cc(NC(=O)c2nnc(-c3ccccc3N)o2)[nH]n1` [5-(2-Amino-phenyl)-[1,3,4]oxadiazole-2-carboxylic acid(5-methyl-2H-pyrazol-3-yl)-amide] stands greater than 100 µM; under `Cc1ccc(-c2cc(NC(=O)c3nnc(-c4ccccc4N)o3)[nH]n2)cc1` [5-(2-Amino-phenyl)-[1,3,4]oxadiazole-2-carboxylic acid(5-p-tolyl-2H-pyrazol-3-yl)-amide], greater than 100 µM; under `Nc1ccccc1-c1nnc(C(=O)Nc2cc(-c3ccccc3)n[nH]2)o1` [5-(2-Amino-phenyl)-[1,3,4]oxadiazole-2-carboxylic acid(5-phenyl-2H-pyrazol-3-yl)-amide], greater than 100 µM.
Under `CC(C)(C)c1cc(NC(=O)c2nnc(-c3ccccc3N)o2)[nH]n1` [5-(2-Amino-phenyl)-[1,3,4]oxadiazole-2-carboxylic acid(5-tert-butyl-2H-pyrazol-3-yl)-amide] stands greater than 50 µM; under `Nc1ccccc1-c1nnc(C(=O)Nc2ccc3oc4c(c3c2)CCCC4)o1` [5-(2-Amino-phenyl)-[1,3,4]oxadiazole-2-carboxylic acid(6,7,8,9-tetrahydrodibenzofuran-2-yl)-amide], greater than 100 µM; under `COc1ccc(-c2cc(NC(=O)c3nnc(-c4ccccc4N)o3)[nH]n2)cc1` [5-(2-Amino-phenyl)-[1,3,4]oxadiazole-2-carboxylic acid[5-(4-methoxy-phenyl)-1Hpyrazol-3-yl]-amide], greater than 100 µM.

(Values after BindingDB's records for doi:10.1021/jm9009229 (University of California, 2010).)
